Bioassay records (PubChem BioAssay)
RAD54 inh = inhibitors of human RAD54 branch migration. Q92698. RAD54 Holliday junction branch migration, FAM/BHQ fluorescence. inhibition, % at 10.4 µM. actives 0.14% (n = 360,000);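 active = mean normalized replicate activity at least 40 and at least half of replicates scoring 40 or more; inconclusive = only one of the two criteria met; inactive = mean below 40 and under half of replicates reaching 40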;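 also: 0% = median of neutral control wells and 100% = median of positive control wells; inhibitors cause a drop in the FAM fluorescence signal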
S100A4 inh HTS = S100A4-myosin IIA interaction inhibition | S100A4/TAMRA-MyoIIA peptide fluorescence polarization | AID 652163 | actives 0.14% (n = 360,000) | inhibition, % at 10.7 µM | P26447;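 active = mean inhibition of at least 70% across replicates, with every replicate also reaching that level; inconclusive = mean inhibition reaches 70% but some replicates fall short; inactive = mean inhibition below 70%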
Target sequence (P26447 whole entry, looked up): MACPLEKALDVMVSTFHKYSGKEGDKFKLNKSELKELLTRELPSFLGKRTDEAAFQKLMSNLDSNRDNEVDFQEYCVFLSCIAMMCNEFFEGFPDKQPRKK
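Compound dosing: one dose per compound; test system: human S100A4 monomer with TAMRA-labelled myosin IIA peptide; probe or stimulus: TAMRA-labelled myosin IIA heavy-chain peptide probe, 5 nM; medium: HEPES buffer with Ca2+, pH 7.2; schedule: 5 min incubation before reading; benchmarks: neutral control DMSO, positive control TFP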
AF4-AF9 inh = inhibitors of human MLL-AF4/AF9 interaction. AlphaScreen, biotin-AF4 peptide binding to FLAG-AF9. inhibition, % at 10 µM. actives 0.47% (n = 350,000);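 active = every replicate reaching a set inhibition limit, whatever the replicate mean, cut at about 25% in these data; inconclusive = mean inhibition reaches that limit but some replicates miss it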;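 also: 0% = plate neutral control median and 100% = total signal loss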
RAD52 inh = blocks human RAD52 DNA annealing | P43351 | recombinant RAD52 DNA annealing, FRET fluorescence | inhibition, % at 18.7 µM | actives 0.46% (n = 360,000) | AID 651710;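 active = every replicate showing at least 50% inhibition; inconclusive = mean inhibition at least 50% but not in every replicate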
Target sequence (P43351 whole entry, looked up): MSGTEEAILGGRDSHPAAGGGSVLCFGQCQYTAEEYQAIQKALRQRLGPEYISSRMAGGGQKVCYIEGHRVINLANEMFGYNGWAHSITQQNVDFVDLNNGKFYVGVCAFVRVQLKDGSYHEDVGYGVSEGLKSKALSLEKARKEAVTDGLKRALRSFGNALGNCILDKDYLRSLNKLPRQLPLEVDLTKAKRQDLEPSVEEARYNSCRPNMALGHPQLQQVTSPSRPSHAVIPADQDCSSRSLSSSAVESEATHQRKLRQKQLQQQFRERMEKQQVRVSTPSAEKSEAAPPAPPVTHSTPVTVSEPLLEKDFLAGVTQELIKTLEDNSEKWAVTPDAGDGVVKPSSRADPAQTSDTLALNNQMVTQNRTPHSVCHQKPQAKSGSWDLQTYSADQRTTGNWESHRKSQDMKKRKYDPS
dFosB act = activators of mouse delta FosB homodimer; P13346; purified delta FosB, TAMRA-CDK5 oligo fluorescence polarization; percent of positive-control signal above neutral wells; activation, % at 25 µM; actives 0.99% (n = 340,000);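 active = mean activation above about 17%, with every replicate also reaching it, limit read from the data, passing the limit was not always enough; inconclusive = only one of the two conditions met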
RAD52 DNA ctr = counter-screen for RAD52 inhibitors: DNA binding compounds. shares compounds with RAD52 inh. AC50, µM. actives 8% (n = 1,000). AID 652128. Salmon sperm DNA/acridine orange FP displacement;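 active = fitted half-maximal concentration for signal loss at or below twice the highest dose tested, in every separate run, actives reach about 64 µM in these data; inconclusive = runs disagree, or flat partial signal loss, or poor fit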
* hit, by the source's call; i = inactive; ? = inconclusive; . = no result shown; ! = a repeat was not active. A selection: hits, their analogues and other compounds. The true share with any hit is near 1.5%.

SMILES	RAD54 inh	S100A4 inh HTS	AF4-AF9 inh	RAD52 inh	dFosB act	RAD52 DNA ctr
Cc1cc(N2CCC(N(C)C3CCCC3)CC2)nc2cc(O)ccc12	45	-29	1	103*	7	i
NC(N)=N/N=C/c1ccc(OCc2ccccc2Cl)cc1	13	2	14	27	9	i
OCCN1CCN(CCCN2c3ccccc3Sc3ccc(C(F)(F)F)cc32)CC1	?	2	18	56*	4	i
CO[C@@H]1CN(C)C(=O)c2ccc(NS(=O)(=O)c3ccccc3Cl)cc2OC[C@H](C)NC[C@H]1C	6	2	-1	0	.	.
COc1ccc(/C=N/Nc2cc(C)nc3c(C)cccc23)cc1	61*	-4	14	80*	6	?
Cc1ccc(Nc2nc(N)c([N+](=O)[O-])c(NCc3ccco3)n2)cc1	.	.	.	.	8	.
OCCN1CCN(CC(O)COc2ccc(Cl)cc2)CC1 (stereo unspecified)	-10	.	.	.	-1	.
CN1CCN(CCCN2c3ccccc3Sc3ccc(Cl)cc32)CC1	13	-6	36*	79*	12	i
CO[C@@H]1CN(C)C(=O)c2ccc(NS(=O)(=O)c3ccc(-c4ccccc4)cc3)cc2OC[C@H](C)NC[C@H]1C	3	13	-1	25	.	.
COc1ccc2c3c([nH]c2c1)[C@@H](CO)N(C(=O)Nc1ccc(F)cc1)CC31CN(S(=O)(=O)c2ccc(C)cc2)C1	.	6	-8	6	.	.
Cc1ccccc1OCC(O)CNC1CCC(NCC(O)COc2ccccc2C)CC1 (stereo unspecified)	22	-1	21	-15	-1	i
O=C(Cn1nnc(-c2ccc(Cl)cc2)n1)N1CCN(C(=O)c2ccco2)CC1	-7	-23	1	-10	-16	.
COc1ccc(OC)c(-c2cc(C(=O)Nc3c(C)nn(Cc4ccc(Cl)cc4)c3C)no2)c1	3	.	.	.	-6	.
Cc1noc(C)c1NC(=O)N(C)C[C@@H]1Oc2cc(C#CCC3CCCC3)ccc2S(=O)(=O)N([C@H](C)CO)C[C@H]1C	-2	-1	?	20	.	.
CCC(=O)Nc1ccc2c(c1)C(=O)N(C)[C@H]1CC[C@H](CC(=O)N3CCCCC3)O[C@@H]1CO2	-8	-3	0	-3	.	.
CCN1CCCC(OC(=O)c2cc(-c3ccc(C)cc3)nc3ccccc23)C1 (stereo unspecified)	.	-8	15	57*	-30	i
CC(C)NC(=O)N(C)C[C@H]1Oc2ccc(NC(=O)CCN3CCOCC3)cc2CC(=O)N([C@@H](C)CO)C[C@H]1C	10	-11	1	-13	.	.
NC[C@H](O)c1ccc(O)c(O)c1	-5	10	-2	70*	2	i
COc1cccc(C2=Nn3c(nnc3-c3ccccc3O)SC2)c1	11	.	.	.	-3	.
COc1cccc(-c2ccc3c(c2)[C@@H]2[C@@H](CCN2C(=O)C2CC2)[C@@H](CO)N3)c1	.	4	8	-56	.	.
C[C@@H]1CN([C@@H](C)CO)S(=O)(=O)c2ccc(C#CC3(O)CCCC3)cc2O[C@H]1CN(C)C(=O)c1cccnc1	1	-13	-1	-11	.	.
COc1ccc(C(=O)OCCc2sc[n+](CC(=O)c3ccccc3)c2C)cc1	17	0	11	73*	-8	i
Cc1ccc(S(=O)(=O)N(C)C[C@@H]2OCCCC[C@H](C)Oc3ccc(NC(=O)CCC(F)(F)F)cc3C(=O)N([C@@H](C)CO)C[C@H]2C)cc1	-2	-6	0	-10	.	.
COc1ccc(CCNC(=O)Cn2c(-c3nonc3N)nc3ccccc32)cc1OC	8	-6	.	-17	10	.
COc1ccc(C(N)=S)c(OC)c1	.	1	2	74*	4	i
SMILES	RAD54 inh	S100A4 inh HTS	AF4-AF9 inh	RAD52 inh	dFosB act	RAD52 DNA ctr
CCCCCCCCCC[n+]1cccc2c3ccccc3ccc21	.	1	12	72*	13	i
O=C(NCC[C@H]1CC[C@@H](NS(=O)(=O)Cc2ccccc2)[C@H](CO)O1)C1CCCC1	-3	4	0	-9	.	.
Cc1ccc(C(=O)N/C(=C\c2ccc(-c3ccc(Cl)cc3)o2)C(=O)NCCCN(C)C)cc1	.	-2	22	52*	5	i
COc1ccc2c3c([nH]c2c1)[C@@H](CO)N(Cc1cccc(Cl)c1)CC31CN(C)C1	.	7	3	48	.	.
Nc1ccc(Nc2ccncc2)cc1	31	-2	16	69*	.	i
C[C@@H]1CN([C@@H](C)CO)C(=O)c2cc(-c3ccccc3F)cnc2O[C@H]1CN(C)Cc1ccc(F)cc1	2	6	0	1	.	.
CN(C)CCNc1ccc(CO)c2oc3ccc(O)cc3c(=O)c12	.	13	9	81*	26*	55µM*
Cc1cc(/C=C2\Sc3ccccc3N2C)cc(C)[n+]1CC1CCCO1 (stereo unspecified)	.	2	2	51*	-7	i
CCCNC(=O)N1CC2(CCN(C(=O)c3cccnc3)CC2)c2c([nH]c3cc(OC)ccc23)[C@H]1CO	.	17	-1	-14	.	.
CN1CCN(CCCNC(=O)c2ccc(/C=C3\Sc4ccccc4N(Cc4ccc(F)cc4)C3=O)cc2)CC1	7	2	22	92*	-6	i
CCN(CC)CCNc1ccc(C)c2sc3ccc(O)cc3c(=O)c12	.	-8	50*	76*	41*	10µM*
CCCC[C@@H](O)C1=C(COC)C[C@H]2C(=O)N(Cc3ccccc3)C(=O)[C@H]2[C@H]1CO	.	2	-5	-10	.	.
CN1CCN(c2nc(-c3ccc(Cl)s3)cs2)CC1	.	3	14	51*	-8	i
COc1ccc(C)cc1Nc1n[n+](-c2ccccc2)c(-c2c(OC)ccc3ccccc23)s1	2	-1	40*	102*	8	i
NCc1ccc(OCCCN2CCC(C(O)(C3=CCCC3)c3ccccc3)CC2)cc1 (stereo unspecified)	.	2	.	67*	.	i
CCN1CCN(Cc2ccc(NC(=O)c3cc(NC(=O)c4cc5cccc(OC)c5o4)cc(OC)c3)cc2C(F)(F)F)CC1	-1	4	6	94*!	-152	i
Cc1cccn2c(=O)c3cc(C(=O)NC4CCCC4)c(=N)n(CC4CCCO4)c3nc12 (stereo unspecified)	34	-3	-4	15	0	.
CN(C)c1ccc(NC(=O)C[n+]2ccccc2)cc1	-20	3	14	45	9	i
CCOc1cc(/C=C/c2cccc[n+]2C)ccc1O	11	7	-14	72*	7	i
CC1CCN(CCOCCOc2ccc(Cl)cc2Br)CC1	4	1	11	52*	3	i
CCN(CC)CCn1c(=N)n(CC(=O)c2ccc(Br)s2)c2ccccc21	17	-8	11	51*	.	i
